Data published in ChEMBL document CHEMBL5096174, “The Natural Alkaloid Berberine Can Reduce the Number of Pseudomonas aeruginosa Tolerant Cells” (2021).
Converted amounts (≈) assume the structure as drawn. The source made the active and inactive calls.

Tests used:
Pseudomonas aeruginosa [1] = assay: Bactericidal activity against wild type Pseudomonas aeruginosa K767 assessed as increase in biofilm production at 80 ug/ml incubated overnight by crystal voilet staining based analysis relative to control; assay type: functional; conditions: dose 80 µg/ml
Summary of the method: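 Biofilms grown overnight at 37 °C in flat-bottom microtiter plates in LB with or without berberine 80 µg/mL. Planktonic OD600 recorded; washed sessile phase stained 15 min with 1% crystal violet, dye taken up in 96% ethanol, OD570 read. Output is OD570/OD600. Run in triplicate.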

Pseudomonas aeruginosa [2] = assay: Bactericidal activity against Pseudomonas aeruginosa K1525 mexY mutant assessed as increase in biofilm production at 80 ug/ml incubated overnight by crystal voilet staining based analysis relative to control; assay type: functional; conditions: dose 80 µg/ml
Summary of the method: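 Biofilms grown overnight at 37 °C in LB with or without berberine 80 µg/mL in flat-bottom microtiter wells. Planktonic phase removed and its OD600 read. Sessile phase washed with water, stained with 1% crystal violet for 15 min, washed, solubilised in 96% ethanol and read at OD570. Values normalised as OD570/OD600. Triplicate.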

[3] = Inhibition of efflux pump in wild type Pseudomonas aeruginosa K767 assessed as fold reduction in CFU count in presence of tobramycin incubated for 24 hrs by ethidium bromide efflux assay relative to tobramycin alone; conditions: in the assay text read “by planktonic persistence assay” for “by ethidium bromide efflux assay”
Summary of the method: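 Stationary-phase overnight LB cultures (37 °C) exposed to tobramycin 20xMIC alone or with berberine 80 µg/mL for 24 h at 37 °C. At 0, 7 and 24 h, aliquots PBS-washed, 10-fold serially diluted, plated on antibiotic-free CLED agar. CFU counted after 24 h at 37 °C. Biological duplicate.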

Pseudomonas aeruginosa [4] = assay: Bactericidal activity against Pseudomonas aeruginosa K1525 mexY mutant assessed as reduction in log increase in tolerant cells at 1000 times MIC measured after 24 hrs; assay type: functional
Summary of the method: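 Biofilms were grown overnight in LB in 35 mm dishes at 37 °C, then held 24 h at 37 °C in LB with tobramycin 1000xMIC, alone or with berberine 80 or 320 µg/mL. Biofilms were detached mechanically at T0 and T24, resuspended in PBS, 10-fold diluted and plated on CLED agar, and CFUs were counted after 24 h at 37 °C. Biological triplicates.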

Pseudomonas aeruginosa [5] = assay: Antibacterial activity against Pseudomonas aeruginosa NC10 cystic fibrosis assessed as reduction in bacterial growth; assay type: functional
Pseudomonas aeruginosa [6] = assay: Antibacterial activity against Pseudomonas aeruginosa NC06 cystic fibrosis assessed as reduction in bacterial growth; assay type: functional
Pseudomonas aeruginosa [7] = assay: Antibacterial activity against clinical isolate Pseudomonas aeruginosa C54 assessed as fold reduction in MIC in presence of berberine by broth microdilution method; assay type: functional
Summary of the method: (§1)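 Tobramycin MIC was determined without and with berberine 80 µg/mL by CLSI broth microdilution. The combination was called synergistic when the MIC with berberine was ≥4 times lower than with tobramycin alone.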

Pseudomonas aeruginosa [8] = assay: Antibacterial activity against clinical isolate Pseudomonas aeruginosa C59 assessed as fold reduction in MIC in presence of berberine by broth microdilution method; assay type: functional; summary of the method: as §1
Pseudomonas aeruginosa [9] = assay: Bactericidal activity against wild type Pseudomonas aeruginosa K767 persisters assessed as reduction in CFU at 20 times MIC incubated for 24 hrs by planktonic persistance assay; assay type: functional
Summary of the method: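 Stationary-phase overnight LB cultures at 37 °C were exposed to tobramycin 20xMIC, alone or with berberine 80 µg/mL, for 24 h at 37 °C. At 0, 7 and 24 h, aliquots were PBS-washed, 10-fold diluted and plated on antibiotic-free CLED agar, and survivor CFUs were counted after 24 h at 37 °C. Mean of two biological replicates ± SD.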

Pseudomonas aeruginosa [10] = assay: Antibacterial activity against Pseudomonas aeruginosa NC04 cystic fibrosis assessed as reduction in bacterial growth; assay type: functional
Pseudomonas aeruginosa [11] = assay: Antibacterial activity against cystic fibrosis isolate Pseudomonas aeruginosa C25 assessed as log reduction in tolerant cell in presence of berberine by broth microdilution method; assay type: functional
Summary of the method: (§2)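 Overnight LB cultures at 37 °C were exposed to tobramycin 20xMIC, alone or with berberine 80 µg/mL, for 24 h at 37 °C. Aliquots were PBS-washed, serially 10-fold diluted and plated on antibiotic-free CLED agar. CFUs were counted after 24 h at 37 °C, before exposure (T0) and at T24. Biological duplicates.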

Pseudomonas aeruginosa [12] = assay: Antibacterial activity against Pseudomonas aeruginosa C61 assessed as log reduction of bacterial population measured after 24 hrs; assay type: functional; summary of the method: as §2
Pseudomonas aeruginosa [13] = assay: Bactericidal activity against Pseudomonas aeruginosa K1525 mexY mutant persisters assessed as reduction in CFU at 20 times MIC incubated for 24 hrs by planktonic persistance assay; assay type: functional
Summary of the method: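 Stationary-phase (overnight, LB, 37 °C) cultures exposed to tobramycin 20xMIC with or without berberine 80 µg/mL for 24 h at 37 °C. Aliquots taken before exposure and at 24 h, PBS-washed, serially 10-fold diluted and plated on antibiotic-free CLED agar. Surviving CFU counted after 24 h at 37 °C. Biological duplicate.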

Pseudomonas aeruginosa [14] = assay: Antibacterial activity against cystic fibrosis isolate Pseudomonas aeruginosa C25 assessed as fold reduction in MIC in presence of berberine by broth microdilution method; assay type: functional; summary of the method: as §1
Pseudomonas aeruginosa [15] = assay: Antibacterial activity against Pseudomonas aeruginosa NC06 cystic fibrosis assessed as tobramycin MIC in presence of berberine; assay type: functional
Summary of the method: (§3)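 Tobramycin MIC by CLSI broth microdilution in the presence of berberine 80 µg/mL.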

Pseudomonas aeruginosa [16] = assay: Antibacterial activity against Pseudomonas aeruginosa NC02 cystic fibrosis assessed as tobramycin MIC in presence of berberine; assay type: functional; summary of the method: as §3
Pseudomonas aeruginosa [17] = assay: Antibacterial activity against clinical isolate Pseudomonas aeruginosa C54 assessed as log reduction in tolerant cell in presence of berberine by broth microdilution method; assay type: functional; summary of the method: as §2
Pseudomonas aeruginosa [18] = assay: Antibacterial activity against Pseudomonas aeruginosa K1525 mexY mutant assessed as reduction in bacterial growth rate in presence of berberine; assay type: functional, organism-based
Summary of the method: (§4)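 Overnight LB cultures diluted to OD600 0.1 and shaken at 140 rpm, 37 °C, for 24 h with or without berberine 80 µg/mL. OD600 read at 2, 4, 6, 8 and 24 h. Biological triplicates.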

Pseudomonas aeruginosa [19] = assay: Antibacterial activity against Pseudomonas aeruginosa NC02 cystic fibrosis assessed as reduction in bacterial growth; assay type: functional
Pseudomonas aeruginosa [20] = assay: Antibacterial activity against cystic fibrosis isolate Pseudomonas aeruginosa NC06 assessed as fold reduction in MIC in presence of berberine by broth microdilution method; assay type: functional; summary of the method: as §1
Pseudomonas aeruginosa [21] = assay: Antibacterial activity against cystic fibrosis isolate Pseudomonas aeruginosa NC06 assessed as reduction in tolerant cell in presence of berberine by broth microdilution method; assay type: functional; summary of the method: as §2
Pseudomonas aeruginosa [22] = assay: Antibacterial activity against clinical isolate Pseudomonas aeruginosa C84 assessed as fold reduction in MIC in presence of berberine by broth microdilution method; assay type: functional; summary of the method: as §1
Pseudomonas aeruginosa [23] = assay: Antibacterial activity against Pseudomonas aeruginosa NC10 cystic fibrosis assessed as tobramycin MIC in presence of berberine; assay type: functional; summary of the method: as §3
Pseudomonas aeruginosa [24] = assay: Antibacterial activity against Pseudomonas aeruginosa NC01 cystic fibrosis assessed as reduction in bacterial growth; assay type: functional
Pseudomonas aeruginosa [25] = assay: Antibacterial activity against wild type Pseudomonas aeruginosa K767 assessed as reduction in bacterial growth rate in presence of berberine; assay type: functional, organism-based; summary of the method: as §4
Pseudomonas aeruginosa [26] = assay: Antibacterial activity against Pseudomonas aeruginosa NC01 cystic fibrosis assessed as tobramycin MIC in presence of berberine; assay type: functional
Summary of the method: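 Broth microdilution per CLSI guidelines, tobramycin MIC determined in presence of berberine 80 μg/mL; strains grown in LB. Combination considered synergistic when MIC with berberine was ≥4 times lower than tobramycin alone.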

Pseudomonas aeruginosa [27] = assay: Antibacterial activity against cystic fibrosis isolate Pseudomonas aeruginosa C30 assessed as log reduction in tolerant cell in presence of berberine by broth microdilution method; assay type: functional; summary of the method: as §2
Pseudomonas aeruginosa [28] = assay: Antibacterial activity against Pseudomonas aeruginosa NC04 cystic fibrosis assessed as tobramycin MIC in presence of berberine; assay type: functional
Summary of the method: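 Broth microdilution per CLSI; tobramycin MIC determined with berberine present at 80 µg/mL. Synergy defined as MIC in presence of berberine ≥4 times lower than tobramycin alone.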

Pseudomonas aeruginosa [29] = assay: Antibacterial activity against clinical isolate Pseudomonas aeruginosa C84 assessed as log reduction in tolerant cell in presence of berberine by broth microdilution method; assay type: functional; summary of the method: as §2
Pseudomonas aeruginosa [30] = assay: Antibacterial activity against cystic fibrosis isolate Pseudomonas aeruginosa AR48 assessed as fold reduction in MIC in presence of berberine by broth microdilution method; assay type: functional; summary of the method: as §1

COc1ccc2cc3[n+](cc2c1OC)CCc1cc2c(cc1-3)OCO2 [BERBERINE]
Activity (Pseudomonas aeruginosa [1]): 100%
Activity (Pseudomonas aeruginosa [2]): 50%
fold change (FC) [3]: 10

NC[C@H]1O[C@H](O[C@H]2[C@H](O)[C@@H](O[C@H]3O[C@H](CO)[C@@H](O)[C@H](N)[C@H]3O)[C@H](N)C[C@@H]2N)[C@H](N)C[C@@H]1O [TOBRAMYCIN]
log(activity) (Pseudomonas aeruginosa [4]): 3
MIC (Pseudomonas aeruginosa [5]): 1 µg/mL (≈ 2.14 µM)
MIC (Pseudomonas aeruginosa [6]): 2 µg/mL (≈ 4.28 µM)
fold change (FC) (Pseudomonas aeruginosa [7]): 2
fold change (FC) (Pseudomonas aeruginosa [8]): 2
log(activity) (Pseudomonas aeruginosa [9]): 4.11e+07
MIC (Pseudomonas aeruginosa [10]): 0.5 µg/mL (≈ 1.07 µM)
log(activity) (Pseudomonas aeruginosa [11]): 2.5
log(activity) (Pseudomonas aeruginosa [12]): 1
Activity (Pseudomonas aeruginosa [13]): 250000 CFU/ml
fold change (FC) (Pseudomonas aeruginosa [14]): 16
MIC (Pseudomonas aeruginosa [15]): 0.5 µg/mL
MIC (Pseudomonas aeruginosa [16]): 16 µg/mL
log(activity) (Pseudomonas aeruginosa [17]): 1.5
Activity (Pseudomonas aeruginosa [18]): Active
MIC (Pseudomonas aeruginosa [19]): 32 µg/mL (≈ 68.4 µM)
fold change (FC) (Pseudomonas aeruginosa [20]): 4
log(activity) (Pseudomonas aeruginosa [21]): 2
fold change (FC) (Pseudomonas aeruginosa [22]): 4
MIC (Pseudomonas aeruginosa [23]): 0.25 µg/mL
MIC (Pseudomonas aeruginosa [24]): 16 µg/mL (≈ 34.2 µM)
Activity (Pseudomonas aeruginosa [25]): Active
MIC (Pseudomonas aeruginosa [26]): 8 µg/mL
log(activity) (Pseudomonas aeruginosa [27]): 3
MIC (Pseudomonas aeruginosa [28]): < 0.125 µg/mL
log(activity) (Pseudomonas aeruginosa [29]): 0.5
fold change (FC) (Pseudomonas aeruginosa [30]): 4
